From ChEMBL document CHEMBL3804761, “Synthesis of a stable and orally bioavailable englerin analogue” (Bioorg Med Chem Lett, 2016)

Legend:
Type in all cases: functional
[1] = test system: SN12C; assay: Growth inhibition of human SN12C cells assessed as cell growth at 10 uM incubated for 48 hrs by sulforhodamine B assay relative to control; details: read-out: Activity
How it was run: (§1)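 Run in the standard NCI 60-cell-line screen. Cells were exposed to drug for two days, and the read-out was sulforhodamine B staining. Compound was tested at a single final concentration of 10 µM in every line, and results are reported as growth percent.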

[2] = Growth inhibition of human HCT116 cells assessed as cell growth at 10 uM incubated for 48 hrs by sulforhodamine B assay relative to control; details: HCT-116, 48 h, read-out: Activity; how it was run: as §1
[3] = Growth inhibition of human IGROV1 cells assessed as cell growth at 10 uM incubated for 48 hrs by sulforhodamine B assay relative to control; details: IGROV-1, 48 h, read-out: Activity; how it was run: as §1
[4] = Growth inhibition of human OVCAR3 cells assessed as cell growth at 10 uM incubated for 48 hrs by sulforhodamine B assay relative to control; details: OVCAR-3, 48 h, read-out: Activity; how it was run: as §1
[5] = test system: MCF7; assay: Growth inhibition of human MCF7 cells assessed as cell growth at 10 uM incubated for 48 hrs by sulforhodamine B assay relative to control; details: MCF7, 48 h, read-out: Activity; how it was run: as §1
[6] = test system: NCI-H322M; assay: Growth inhibition of human NCI-H322M cells assessed as cell growth at 10 uM incubated for 48 hrs by sulforhodamine B assay relative to control; details: read-out: Activity; how it was run: as §1
[7] = Growth inhibition of human TK10 cells assessed as cell growth at 10 uM incubated for 48 hrs by sulforhodamine B assay relative to control; details: TK-10, 48 h, read-out: Activity
How it was run: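 NCI 60-cell line standard protocol, one-dose screen: single final concentration 10 µM, 2-day drug exposure, sulforhodamine B (SRB) endpoint; read-out is growth percent relative to untreated control.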

[8] = test system: SK-MEL-28; assay: Growth inhibition of human SK-MEL-28 cells assessed as cell growth at 10 uM incubated for 48 hrs by sulforhodamine B assay relative to control; details: SK-MEL-28, 48 h, read-out: Activity; how it was run: as §1
[9] = test system: CCRF-CEM; assay: Growth inhibition of human CCRF-CEM cells assessed as cell growth at 10 uM incubated for 48 hrs by sulforhodamine B assay relative to control; details: read-out: Activity
How it was run: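 Single-dose screen in the NCI 60-cell-line panel at one final concentration of 10 µM. Two-day drug exposure with a sulforhodamine B endpoint. Values are growth percent for each cell line.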

[10] = test system: HT-29; assay: Growth inhibition of human HT-29 cells assessed as cell growth at 10 uM incubated for 48 hrs by sulforhodamine B assay relative to control; details: HT-29, 48 h, read-out: Activity; how it was run: as §1
[11] = test system: A549; assay: Growth inhibition of human A549/ATCC cells assessed as cell growth at 10 uM incubated for 48 hrs by sulforhodamine B assay relative to control; details: A549, 48 h, read-out: Activity; how it was run: as §1
[12] = Growth inhibition of human SW620 cells assessed as cell growth at 10 uM incubated for 48 hrs by sulforhodamine B assay relative to control; details: SW-620, 48 h, read-out: Activity; how it was run: as §1
[13] = test system: K562; assay: Growth inhibition of human K562 cells assessed as cell growth at 10 uM incubated for 48 hrs by sulforhodamine B assay relative to control; details: K562, 48 h, read-out: Activity; how it was run: as §1
[14] = test system: NCI-H23; assay: Growth inhibition of human NCI-H23 cells assessed as cell growth at 10 uM incubated for 48 hrs by sulforhodamine B assay relative to control; details: NCI-H23, 48 h, read-out: Activity; how it was run: as §1
[15] = test system: MDA-MB-435; assay: Growth inhibition of human MDA-MB-435 cells assessed as cell growth at 10 uM incubated for 48 hrs by sulforhodamine B assay relative to control; details: MDA-MB-435, 48 h, read-out: Activity; how it was run: as §1
[16] = Growth inhibition of human RXF393 cells assessed as cell growth at 10 uM incubated for 48 hrs by sulforhodamine B assay relative to control; details: RXF 393, 48 h, read-out: Activity; how it was run: as §1
[17] = test system: MDA-MB-435; assay: Growth inhibition of human MDA-MB-435 cells incubated for 48 hrs by sulforhodamine B assay; details: MDA-MB-435, 48 h
How it was run: (§2)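 NCI 60-cell-line panel, standard protocol. Cells exposed to compound for two days, growth read by sulforhodamine B staining. Tested at five 10-fold dilutions, top concentration 100 µM, to give dose-response curves.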

[18] = test system: CCRF-CEM; assay: Growth inhibition of human CCRF-CEM cells incubated for 48 hrs by sulforhodamine B assay; how it was run: as §2
[19] = test system: SK-MEL-5; assay: Growth inhibition of human SK-MEL-5 cells incubated for 48 hrs by sulforhodamine B assay; details: SK-MEL-5, 48 h; how it was run: as §2
[20] = test system: MCF7; assay: Growth inhibition of human MCF7 cells incubated for 48 hrs by sulforhodamine B assay; details: MCF7, 48 h; how it was run: as §2
[21] = Growth inhibition of human SNB75 cells incubated for 48 hrs by sulforhodamine B assay; details: SNB-75, 48 h
How it was run: (§3)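 Tested in the standard NCI 60-cell-line protocol with two-day drug exposure and a sulforhodamine B endpoint. Compounds were first screened at a single final concentration of 10 µM, reported as growth percent. They were then run as five 10-fold dilutions starting from a high concentration of 100 µM to give dose-response curves.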

[22] = Growth inhibition of human BT549 cells incubated for 48 hrs by sulforhodamine B assay; details: BT-549, 48 h; how it was run: as §2
[23] = Growth inhibition of human SKOV3 cells incubated for 48 hrs by sulforhodamine B assay; details: SK-OV-3, 48 h; how it was run: as §3
[24] = test system: U-251; assay: Growth inhibition of human U251 cells incubated for 48 hrs by sulforhodamine B assay; details: U-251, 48 h; how it was run: as §3
[25] = Growth inhibition of human LOXIMVI cells incubated for 48 hrs by sulforhodamine B assay; details: LOX IMVI; how it was run: as §2
[26] = Growth inhibition of human UO31 cells incubated for 48 hrs by sulforhodamine B assay; details: UO-31, 48 h; how it was run: as §3
[27] = Growth inhibition of human IGROV1 cells incubated for 48 hrs by sulforhodamine B assay; details: IGROV-1, 48 h; how it was run: as §2
[28] = test system: M14; assay: Growth inhibition of human M14 cells incubated for 48 hrs by sulforhodamine B assay; details: M14, 48 h; how it was run: as §2
[29] = test system: Malme-3M; assay: Growth inhibition of human MALME-3M cells incubated for 48 hrs by sulforhodamine B assay; how it was run: as §2
[30] = read-out: pLC50 (the source's name) (converted)

For CC(C)[C@@]12C[C@@H](NC(=O)CF)[C@@](C)(O1)[C@@H]1CC[C@@H](C)[C@H]1[C@@H]2OC(=O)/C=C/c1ccccc1, the growth at 10 µM [1] was 103%, the growth at 10 µM [2] was 87.4% and the growth at 10 µM [3] was 103%. The growth at 10 µM [4] was 115%, the growth at 10 µM [5] was 106% and the growth at 10 µM [6] was 97.4%. For the same compound, the growth at 10 µM [7] was 104%, the growth at 10 µM [8] was 110% and the growth at 10 µM [9] was 88.6%. For the same compound, the growth at 10 µM [10] was 109%, the growth at 10 µM [11] was 94.4% and the growth at 10 µM [12] was 101%. It also gave a growth at 10 µM [13] of 106%, a growth at 10 µM [14] of 102% and a growth at 10 µM [15] of 106%.
In the case of CC(C)[C@@]12C[C@@H](NC(=O)CO)[C@@](C)(O1)[C@@H]1CC[C@@H](C)[C@H]1[C@@H]2OC(=O)/C=C/c1ccccc1, the growth at 10 µM [16] is reported as 63.3%, the growth at 10 µM [1] is reported as 48.8% and the GI50 [17] is reported as 18.2 µM. It also gave an LC50 [17] greater than 50.1 µM, a TGI ([17]; read-out: pTGI (converted)) greater than 50.1 µM and a growth at 10 µM [2] of 85.8%. For the same compound, the growth at 10 µM [3] was 106%, the growth at 10 µM [4] was 106% and the GI50 [18] was 14.1 µM. The CC50 [18, 30] was greater than 50.1 µM, the TGI ([18]; read-out: pTGI (converted)) was greater than 50.1 µM and the growth at 10 µM [5] was 94.4%. For the same compound, the GI50 [19] was 12.9 µM, the LC50 [19] was greater than 50.1 µM and the TGI ([19]; read-out: pTGI (converted)) was 42.7 µM. The growth at 10 µM [6] was 77.8%, the GI50 [20] was 14.5 µM and the CC50 [20, 30] was greater than 50.1 µM. For the same compound, the TGI ([20]; read-out: pTGI (converted)) was greater than 50.1 µM, the growth at 10 µM [7] was 102% and the growth at 10 µM [8] was 112%. It also gave a growth at 10 µM [9] of 99.8%, a GI50 [21] of 9.77 µM and an LC50 [21] greater than 50.1 µM. For the same compound, the TGI ([21]; read-out: pTGI (converted)) was 43.7 µM, the growth at 10 µM [10] was 93% and the growth at 10 µM [11] was 91.7%. For the same compound, the GI50 [22] was 6.92 µM, the CC50 [22, 30] was greater than 50.1 µM and the TGI ([22]; read-out: pTGI (converted)) was 25.1 µM. It also gave a GI50 [23] greater than 50.1 µM, an LC50 [23] greater than 50.1 µM and a TGI ([23]; read-out: pTGI (converted)) greater than 50.1 µM. It also gave a GI50 [24] of 15.5 µM, an LC50 (concentration giving 50% net cell kill) [24] greater than 50.1 µM and a TGI ([24]; read-out: pTGI (converted)) greater than 50.1 µM. The GI50 [25] was 14.5 µM, the LC50 [25] was greater than 50.1 µM and the TGI ([25]; read-out: pTGI (converted)) was greater than 50.1 µM. It also gave a GI50 [26] of 6.17 µM, a CC50 [26, 30] greater than 50.1 µM and a TGI ([26]; read-out: pTGI (converted)) greater than 50.1 µM. It also gave a growth at 10 µM [12] of 109%, a growth at 10 µM [13] of 86.6% and a GI50 [27] greater than 50.1 µM. It also gave a CC50 [27, 30] greater than 50.1 µM, a TGI ([27]; read-out: pTGI (converted)) greater than 50.1 µM and a growth at 10 µM [14] of 81.9%. The GI50 [28] was 16.6 µM, the LC50 [28] was greater than 50.1 µM and the TGI ([28]; read-out: pTGI (converted)) was greater than 50.1 µM. It also gave a growth at 10 µM [15] of 94.6%, a GI50 [29] of 20.9 µM and an LC50 [29] greater than 50.1 µM. The TGI ([29]; read-out: pTGI (converted)) was greater than 50.1 µM.
